Series [1] concerns the target T1, N-formyl peptide receptor 2 (Homo sapiens) (UniProt P25090).
T1 sequence (whole entry): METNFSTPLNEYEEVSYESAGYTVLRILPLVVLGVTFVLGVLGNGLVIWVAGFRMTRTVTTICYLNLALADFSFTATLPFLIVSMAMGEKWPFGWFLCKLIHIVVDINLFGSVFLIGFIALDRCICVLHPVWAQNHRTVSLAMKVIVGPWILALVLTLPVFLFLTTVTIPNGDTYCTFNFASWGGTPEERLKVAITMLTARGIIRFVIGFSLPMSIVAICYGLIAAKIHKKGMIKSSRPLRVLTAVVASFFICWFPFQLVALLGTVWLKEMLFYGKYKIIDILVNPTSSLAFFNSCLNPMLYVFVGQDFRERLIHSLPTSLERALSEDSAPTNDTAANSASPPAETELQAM
Description: Agonist activity at FPR2 (unknown origin) transfected in human HL60 cells assessed as induction of Ca2+ mobilization relative to WKYMVm. The series is classed as functional, cell-based. The note with it: HL-60. The method in brief:
(§1)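 Same Fluo-4 Ca2+ flux in transfected HL-60 cells. The peak fluorescence change over baseline was normalized to 5 nM fMLF for FPR1 cells and to 5 nM WKYMVm for FPR2 and FPR3 cells, each taken as 100%. Efficacy was read from 5–6 point dose-response curves.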
In general terms: A change in cytosolic calcium serves as a functional read-out for many receptors and channels.

In series [2] the test system is HL-60. Briefly: Cytotoxicity against human wild type HL60 cells at 5 to 20 uM after 60 mins by CellTitre-Glo luminescent assay. The series is classed as cell-based. Conditions: hl-60, 1 h. The method in brief:
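Wild-type HL-60 cells at 3×10^4 cells/well were exposed to 5, 10 or 20 µM compound for 60 min at 37 °C in 5% CO2. Samples were equilibrated to room temperature for 30 min before the CellTiter-Glo luminescence read. Triplicate samples; the experiment was representative of two.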

The target of series [3] is T2, N-formyl peptide receptor 3 (Homo sapiens, UniProt P25089).
T2 sequence (P25089 whole entry): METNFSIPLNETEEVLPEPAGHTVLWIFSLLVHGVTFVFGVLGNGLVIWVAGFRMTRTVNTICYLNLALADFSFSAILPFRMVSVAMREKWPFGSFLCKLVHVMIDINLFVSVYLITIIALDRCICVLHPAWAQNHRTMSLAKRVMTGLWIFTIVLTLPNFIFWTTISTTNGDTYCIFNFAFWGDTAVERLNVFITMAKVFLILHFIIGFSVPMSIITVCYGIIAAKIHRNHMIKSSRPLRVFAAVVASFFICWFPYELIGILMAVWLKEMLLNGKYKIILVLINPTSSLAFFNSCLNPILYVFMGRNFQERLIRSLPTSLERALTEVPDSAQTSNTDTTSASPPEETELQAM
Description: Agonist activity at FPR3 (unknown origin) transfected in human HL60 cells assessed as induction of Ca2+ mobilization. The series is classed as cell-based, HL-60.

Series [4] has as its target T3, fMet-Leu-Phe receptor (Homo sapiens) (UniProt P21462).
T3 sequence (whole entry): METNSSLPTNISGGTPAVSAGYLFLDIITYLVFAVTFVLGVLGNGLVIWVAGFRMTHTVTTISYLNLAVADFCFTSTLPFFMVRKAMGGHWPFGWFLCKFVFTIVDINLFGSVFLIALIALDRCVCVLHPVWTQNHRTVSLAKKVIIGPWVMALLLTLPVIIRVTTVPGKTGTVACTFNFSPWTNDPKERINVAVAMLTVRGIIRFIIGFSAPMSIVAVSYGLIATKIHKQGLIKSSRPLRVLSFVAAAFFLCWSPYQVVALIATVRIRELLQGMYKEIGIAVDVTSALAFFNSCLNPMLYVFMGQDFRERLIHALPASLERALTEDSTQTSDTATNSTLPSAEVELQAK
Description: Agonist activity at FPR1 (unknown origin) transfected in human HL60 cells assessed as induction of Ca2+ mobilization relative to fMLF. The series is classed as functional, cell-based. The note with it: HL-60. The method in brief: as §1

Series [5] deals with fMet-Leu-Phe receptor 1/2 (Homo sapiens) (UniProt P21462+P25090). Description: Agonist activity at FPR1/FPR2 in human neutrophils assessed as induction of Ca2+ mobilization relative to fMLF. The series is classed as functional. The method in brief: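 Neutrophils from healthy donors were isolated by dextran sedimentation, Histopaque 1077 gradient and hypotonic red cell lysis. […] Peak response was normalized to 5 nM fMLF as 100%. EC50 comes from 5–6 point curves, mean of three experiments with different donors.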

For series [6], the system named is HL-60. Description: Effect on Ca2+ mobilization in human wild type HL60 cells. The series is classed as functional, cell-based. The method, boiled down:
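Wild-type, non-transfected HL-60 cells, grown without G418, were run in the same Fluo-4 Ca2+ flux assay. Fluorescence was monitored every 5 s for 240 s at room temperature.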

The target in series [7] is T4, N-formyl peptide receptor 3 (Homo sapiens) (UniProt P25089).
T4 sequence (whole entry): T2 sequence (P25089 whole entry)
Description: Agonist activity at FPR3 (unknown origin) transfected in human HL60 cells assessed as induction of Ca2+ mobilization relative to WKYMVm. The note with it: HL-60. The series is classed as cell-based. The method, boiled down:
as §1

Series [8] has as its target T5, fMet-Leu-Phe receptor (Homo sapiens, UniProt P21462).
T5 sequence (P21462 whole entry): T3 sequence (whole entry)
Description: Agonist activity at FPR1 (unknown origin) transfected in human HL60 cells assessed as induction of Ca2+ mobilization. The series is classed as functional, cell-based, HL-60.

Series [9] concerns the target T6, N-formyl peptide receptor 2 (Homo sapiens, UniProt P25090).
T6 sequence (P25090 whole entry): T1 sequence (whole entry)
Description: Agonist activity at FPR2 (unknown origin) transfected in human HL60 cells assessed as induction of Ca2+ mobilization. The series is classed as functional, cell-based, HL-60.

A value given as a limit tells only on which side of the number the result lay.

As usually defined, the EC50 is the concentration needed to bring the measured effect to its halfway point. `Cc1cc(Cc2ccsc2)c(=O)n(CC(=O)Nc2ccc(Br)cc2)n1`: the figures for the Efficacy in [1], in series [4] and in series [5] were 65%, 100% and 115%, respectively. In addition, the Activity result in series [2] was “Non-toxic”. Moreover, the EC50 in series [3] and in series [6] was over 50 µM each time.

As to `COc1cccc(Cc2cc(C(C)C)nn(CC(=O)Nc3ccc(Br)cc3)c2=O)c1`, the Efficacy is 90% in [1], 135% in series [4], 110% in series [5] and 30% in series [7]. In addition, the Activity entry in series [2] is recorded as “Non-toxic”. The EC50 in series [3] is 17.4 µM; in series [6], over 50 µM.

For the compound `Cc1cc(Cc2ccc(C(N)=O)cc2)c(=O)n(CC(=O)Nc2ccc(Br)cc2)n1`, the values for the Efficacy in [1] and in [4] were 80% and 40%, respectively. In addition, the EC50 was 29.3 µM in [8], 27.2 µM in series [9], over 50 µM in [3] and over 50 µM in series [6]. In [2], the Activity entry is “Non-toxic”.

Consider `Cc1cc(Cc2cccc(Cl)c2)c(=O)n(CC(=O)Nc2ccc(Br)cc2)n1`, for which the Activity result in series [2] is on record as “Non-toxic”. The EC50 in [3] and in series [6] was over 50 µM in each case. For the same compound, the Efficacy came to 100% in series [4] and 90% in series [5].

Regarding `Cc1cc(Cc2cccc3ccccc23)c(=O)n(CC(=O)Nc2ccc(Br)cc2)n1`, the EC50 in series [8] is 13.8 µM; in series [9], over 50 µM; in [3] it was over 50 µM; in series [6], over 50 µM. Besides, the Activity result in series [2] is reported as “Non-toxic”. For the same compound, the Efficacy in [4] came to 20%.

On to `COc1cc(Cc2cc(C)nn(CC(=O)Nc3ccc(I)cc3)c2=O)cc(OC)c1`, for which the Activity entry in series [2] is recorded as “Non-toxic”. The EC50 in series [3] and in series [6] was over 50 µM each time. Besides, the results for the Efficacy in [4] and in [5] were 80% and 75%, respectively.

With `COc1ccc(Nc2cc(C)nn(CC(=O)Nc3ccc(Br)cc3)c2=O)cc1`, the Efficacy in [1] is 110%; in [4] it was 100%; in series [5], 105%. The Activity entry in series [2] was “Non-toxic”. Further, the EC50 in [3] and in series [6] was over 50 µM each time.

With `COc1ccc(-c2cc(C)nn(CC(=O)Nc3ccc(Br)cc3)c2=O)cc1`, in series [2], the Activity result is “Non-toxic”. In addition, the EC50 in series [3] and in series [6] was over 50 µM in each case. The values for the Efficacy in [4] and in [5] were 55% and 70%, respectively.

For the compound `Cc1cc(N)c(=O)n(CC(=O)Nc2ccc(Br)cc2)n1`, the Efficacy in series [1] was 85%; in series [4], 115%. Also, in series [2], the Activity result is listed as “Non-toxic”. Besides, the EC50 in [3] and in [6] was over 50 µM throughout.

Consider `COc1cccc(Cc2ccnn(CC(=O)Nc3ccc(Br)cc3)c2=O)c1`, for which the Efficacy in [1] was found to be 60%; in series [4], 125%; in series [7], 25%. In series [2], the Activity entry is given as “Non-toxic”. The EC50 was 14.6 µM in series [3] and over 50 µM in [6].

`Cc1cc(Cc2cccnc2)c(=O)n(CC(=O)Nc2ccc(Br)cc2)n1`: the Efficacy in [1] is 90%; in series [4] it was 85%; in [5], 120%. The Activity entry in [2] is on record as “Non-toxic”. The EC50 in series [3] and in series [6] was over 50 µM each time.

For `CCc1cc(Cc2cccc(OC)c2)c(=O)n(CC(=O)Nc2ccc(I)cc2)n1`, the Efficacy in series [1] worked out at 65%; in series [4], 70%; in series [5] it was 90%. Also, the Activity result in series [2] was “Non-toxic”. The EC50 in series [3] and in series [6] was over 50 µM throughout.

As to `COc1cccc(C(=O)c2cc(C)nn(CC(=O)Nc3ccc(Br)cc3)c2=O)c1`, the figures for the Efficacy in [1], in [4] and in series [5] were 110%, 140% and 115%, respectively. Further, the Activity result in series [2] was “Non-toxic”. Also, the EC50 in [3] and in [6] was over 50 µM throughout.

Take `Cc1cc(Cc2cccc(Cl)c2)c(=O)n(CC(=O)Nc2ccc(I)cc2)n1`: the Efficacy worked out at 35% in [1], 55% in [4] and 90% in series [5]. Further, the Activity result in series [2] is “Non-toxic”. In addition, the EC50 in series [3] and in series [6] was over 50 µM each time.

Take `Cc1cc(Cc2ccoc2)c(=O)n(CC(=O)Nc2ccc(Br)cc2)n1`: the Efficacy in [1] worked out at 75%; in [4], 100%; in series [5], 125%. Besides, the Activity result in [2] was “Non-toxic”. Besides, the EC50 in [3] and in series [6] was over 50 µM throughout.

As for `COc1cccc(Cc2cc(C3CCCCC3)nn(CC(=O)Nc3ccc(Br)cc3)c2=O)c1`, the Activity result in [2] is given as “Non-toxic”. Moreover, the EC50 in series [3] and in [6] was over 50 µM each time. Also, the Efficacy worked out at 80% in series [4] and 65% in [5].

As to `Cc1cc(Cc2cccs2)c(=O)n(CC(=O)Nc2ccc(Br)cc2)n1`, the Efficacy in series [1] was 60%; in series [4], 140%; in series [5], 80%; in series [7], 25%. The Activity result in series [2] is “Non-toxic”. In addition, the EC50 is 10.2 µM in [3] and over 50 µM in [6].

`Cc1cc(Cc2ccccc2)c(=O)n(CC(=O)Nc2ccc(Br)cc2)n1`: the Efficacy in series [1] was 20%; in [4] it was 50%. In addition, the EC50 in series [8] is 5.5 µM; in [9] it was 11.6 µM; in series [3], over 50 µM; in series [6], over 50 µM. In addition, in series [2], the Activity result was “Non-toxic”.

`Cc1cc(Cc2cccc(F)c2)c(=O)n(CC(=O)Nc2ccc(Br)cc2)n1`: the Activity result in [2] was “Non-toxic”. In addition, the EC50 in [3] and in [6] was over 50 µM throughout. For the same compound, the Efficacy in series [4] amounted to 110%; in series [5], 130%.

As to `COc1cccc(C(=O)Nc2cc(C)nn(CC(=O)Nc3ccc(Br)cc3)c2=O)c1`, the Efficacy in series [1] was found to be 100%; in series [4] it was 120%; in series [5], 110%. The Activity result in [2] was “Non-toxic”. For the same compound, the 50% effective concentration (EC50) in series [3] and in series [6] was over 50 µM throughout.

As for `COc1cccc(Cc2cc(-c3ccccc3)nn(CC(=O)Nc3ccc(Br)cc3)c2=O)c1`, the Efficacy in [1] was 25%; in series [4], 110%; in series [5], 115%. Further, the Activity entry in series [2] is recorded as “Non-toxic”. Moreover, the EC50 in series [3] and in [6] was over 50 µM in each case.

(Values after ChEMBL document CHEMBL2390925, “Further studies on 2-arylacetamide pyridazin-3(2H)-ones: design, synthesis and evaluation of 4,6-disubstituted analogs as formyl peptide receptors (FPRs) agonists” (Eur J Med Chem, 2013).)
